Data as given in publication PMC10824272 (Biomedicine & pharmacotherapy = Biomedecine & …, 2023).

Legend:
SW480 cells = assay: Cell viability; format: cell-based, human; conditions: even at 25μM
HCT116 cells = assay: Anoikis-induced apoptosis assay; format: cell-based, human; conditions: claudin-1 deficient HCT116
[1] = test system: SW480^cld1, SW620 and HCT116 cells; assay: Screening of I-6 analogs by anoikis; format: cell-based, human; conditions: Suppl Fig3
In short: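 Anoikis induced by plating cells on poly-HEMA-coated culture plates. Apoptosis quantified with a cell death detection ELISA. Parental lines were cultured in RPMI with 10% FBS. Claudin-1-overexpressing SW480 and claudin-1-knockdown SW620 derivatives were used.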

SW480^cld1 cells = assay: Transwell matrigel invasion assay; format: cell-based, human; conditions: PDS-0330 25μM; P < 0.0001 vs control and 20A
[2] = test system: SW480^cld1 xenograft tumor; assay: Subcutaneous xenograft tumor study; format: in vivo, athymic nude mice
In short: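 Cells implanted subcutaneously in athymic nude mice, n = 5 per group, vehicle controls. For SW480cld1 with I-6, once-weekly dosing started 10 days after implantation, once tumors were palpable, for two weeks. Caliper volume over time, formula […]. Ki67 and cleaved PARP by IHC. Behavior and body weight monitored.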

SW620 xenograft tumor = assay: Subcutaneous xenograft tumor study; format: in vivo, athymic nude mice
[3] = Plasma pharmacokinetics in mice; format: in vivo; conditions: for AUC(0-t) / CL/F / Cmax / Tmax / Vd/F / half-life / AUC(0-inf): both, mouse, plasma, 5 mg/kg; for AUC(0-inf): AUC0−∞, mice
In short: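 I-6 given as a single 1 mg/kg intravenous dose to C57BL6 mice (n=5), with serial blood sampling. PDS-0330 given at 5 mg/kg by oral gavage or IP, with ~100 μl blood drawn from the maxillary vein at 5, 15, 30 min and 1, 2, 4, 6, 8, 24 h. Plasma levels in ng/ml; non-compartmental parameters.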

[4] = test system: pSrc, pAkt, Bcl2, Bcl-xL, survivin, cleaved PARP in SW620 and SW480^cld1 cells; assay: Immunoblotting of signaling and apoptosis markers; format: cell-based, human; conditions: PDS-0330 12.5 and 25μM
In short: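 Treated cells (vehicle or 12.5 and 25 μM) lysed. 10–30 μg protein per lane resolved by SDS-PAGE and immunoblotted, with enhanced chemiluminescence detection on film. Antibodies included p-Src (Tyr416), pAkt and total Akt, with GAPDH or β-actin as loading reference.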

[5] = PDS-0330 5mg/Kg and 10mg/Kg vs vehicle

For `O=C(NC(=S)Nc1ccc(-c2nc3ccccc3o2)cc1)c1ccc2ccccc2c1` [PDS-0330, N-((4-(benzo[d]oxazol-2-yl)phenyl)carbamothioyl)-2-naphthamide], the “impact on SW480 cells” value (SW480 cells) was “no significant impact”, the resistance to anoikis (HCT116 cells) was “not affecting” and the “potency in inducing cell death among I-6 analogs” value [1] was “most potent”. For the same compound, the cell invasion (SW480^cld1 cells) was “significantly inhibited”, the “apoptosis in tumors (cleaved PARP, BclxL, survivin)” value ([2]; PDS-0330 5mg/Kg and 10mg/Kg) was “increase in apoptosis” and the “proliferation in tumors (Ki67)” value ([2]; PDS-0330 5mg/Kg and 10mg/Kg) was “reduced proliferation”. The “tumor volume and weight” value [2, 5] was “significant reduction”, the “apoptosis in tumors (cleaved PARP, BclxL, survivin)” value (SW620 xenograft tumor; PDS-0330 5mg/Kg and 10mg/Kg) was “increase in apoptosis” and the “proliferation in tumors (Ki67)” value (SW620 xenograft tumor; PDS-0330 5mg/Kg and 10mg/Kg) was “reduced proliferation”. For the same compound, the “tumor volume and weight” value (SW620 xenograft tumor; [5]) was “significant reduction”, the “tumor volume, combination with 5-FU” value (SW620 xenograft tumor; PDS-0330 and 5-FU in combination vs either alone) was “substantial reduction” and the “mouse behavior or weight” value ([3]; 24 hours after a single PO and IP injection (5 mg/kg), data not shown) was “no change”. The AUC(0-t) ([3]; ip) was 422 ng·h/mL, the CL/F ([3]; ip) was 245 mL/min/kg and the Cmax ([3]; ip) was 59.3 ng/mL. It also gave a Tmax ([3]; ip) of 2.8 h, a Vd/F ([3]; ip) of 126 L/kg and a half-life ([3]; ip) of 5.5 h. For the same compound, the AUC(0-inf) ([3]; ip, PDS-0330 IP 5mg/kg) was 442 ng·h/mL, the AUC(0-t) ([3]; po) was 53.4 ng·h/mL and the CL/F ([3]; po) was 1190 mL/min/kg. It also gave a Cmax ([3]; po) of 30.8 ng/mL, a Tmax ([3]; po) of 0.4 h and a Vd/F ([3]; po) of 1100 L/kg. For the same compound, the half-life ([3]; po) was 14.5 h, the AUC(0-inf) ([3]; po, PDS-0330 PO 5mg/kg) was 86 ng·h/mL and the Akt activation [4] was “suppressing Akt activation”. The “Bcl-2 and Bcl-xL expression” value [4] was “inhibiting”, the “anti-apoptotic proteins Bcl2, Bcl-xL and Survivin” value ([4]; SW480^cld1 and SW620) was “decrease” and the “apoptotic protein cleaved PARP” value ([4]; SW480^cld1 and SW620) was “increase”. For the same compound, the Src phosphorylation ([4]; SW620 and SW480^cld1) was “prevents Src phosphorylation”.
